HIV Rev-RRE inh: disrupts HIV-1 Rev binding to RRE RNA. P05866. Rev peptide-RRE RNA binding, FRET. inhibition, % at 8 µM. 97,000 compounds, 0.79% hits. AID 704;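 active means inhibition above the screen-wide mean plus 3 SD, cut at about 35% in these data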
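Test system: Cy5-tagged RRE RNA duplex with fluorescein-tagged Rev peptide | Read-out: % inhibition of FRET ratio versus controls | Probe or stimulus: Labelled Rev peptide | Incubation: 5 min RNA-compound premix plus 15 min binding step, 25 °C | Technique: FRET fluorescence readout | Benchmarks: DMSO low control, neomycin B high control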
CYP2C19 inh: human CYP2C19 inhibition; 96,000 compounds, 21% hits; inhibition, % at 5 µM; CYP2C19 Supersomes, luciferin-H EGE luminescence, 30 min; P33261;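 active means CYP2C19 inhibition above a set limit at 5 µM in the primary screen, cut at about 50% in these data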
Cav3 T inh: blocks human Cav3.2 T-type calcium channel; Cav3.2-expressing cells, Fluo-4 calcium fluorescence FDSS; active compounds read low; B-score at 10 µM; 100,000 compounds, 4% hits; AID 449739;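 active means single-dose well whose peak fluorescence ratio is a statistical outlier from its plate by either plate-standardised score or position-corrected B-score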
CYP2C9 inh: inhibitors of human CYP2C9; 96,000 compounds, 20% hits; inhibition, % at 5 µM; CYP2C9 Supersomes, luciferin-H conversion, luminescence;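 active means blocking of liver enzyme CYP2C9 beyond about 50% at 5 µM, limit read from the data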
CYP2C19 act: activators of human cytochrome P450 2C19; P33261; recombinant CYP2C19, luciferin-H EGE luminescence; active compounds read high; 0 = fully inhibited enzyme, 1 = untreated enzyme; activation factor at 5 µM; 96,000 tested, under 10 active;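 active means activation factor of at least 2 at 5 µM in the primary screen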
CYP2C9 act: increases human cytochrome P450 2C9 activity; recombinant CYP2C9, luciferin-H conversion, luminescence; active compounds read high; factor 1 = untreated enzyme, 0 = blocked; activation factor at 5 µM; 96,000 compounds, 1.4% hits;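 active means activation factor of 2 or more for CYP2C9 at a 5 µM dose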
Numbers stand for hits. Only some compounds are listed: those with a hit (about 27% of all), similar ones and a draw of the others.

Screening CCOC(=O)Cc1csc(NC(=O)CSc2nnc(-c3ccc(OC)cc3)n2C)n1 returned HIV Rev-RRE inh inactive, CYP2C19 inh inactive, Cav3 T inh inactive, CYP2C9 inh 59.0, CYP2C19 act inactive and CYP2C9 act inactive.
`CCN(CC)C(=O)N1c2ccccc2C=Cc2ccccc21` gave HIV Rev-RRE inh inactive, CYP2C19 inh 63, Cav3 T inh -8.6, CYP2C9 inh inactive, CYP2C19 act inactive and CYP2C9 act inactive.
CCOC(=O)CSc1nnc(CSc2nc3sc4c(c3c(=O)[nH]2)CCCC4)n1-c1ccccc1 was read as HIV Rev-RRE inh inactive, CYP2C19 inh 74, Cav3 T inh -6, CYP2C9 inh 70, CYP2C19 act inactive and CYP2C9 act inactive.
Screening CN(C)c1cccc(C(=O)Nc2ccc(N3CCOCC3)cc2)c1 returned HIV Rev-RRE inh inactive, CYP2C19 inh inactive, Cav3 T inh inactive, CYP2C9 inh inactive, CYP2C19 act inactive and CYP2C9 act inactive.
Screening CCN(CC)S(=O)(=O)c1ccc2oc(C(=O)NC(C)C)c(C)c2c1 returned CYP2C19 inh inactive, Cav3 T inh inactive, CYP2C9 inh inactive, CYP2C19 act inactive and CYP2C9 act inactive.
Cn1c(=O)oc2cc(S(=O)(=O)N3CCN(c4cccc(Cl)c4)CC3)ccc21 was read as CYP2C19 inh inactive, Cav3 T inh inactive, CYP2C9 inh inactive, CYP2C19 act inactive and CYP2C9 act inactive.
`Clc1ccc(OCc2nc(-c3ccncc3)no2)cc1` gave HIV Rev-RRE inh inactive, CYP2C19 inh 95, Cav3 T inh inactive, CYP2C9 inh 95, CYP2C19 act inactive and CYP2C9 act inactive.
CCC(=O)N1N=C(c2ccc(NS(C)(=O)=O)cc2)CC1c1ccc(C)cc1 (stereo unspecified) was read as HIV Rev-RRE inh inactive, CYP2C19 inh inactive, Cav3 T inh inactive, CYP2C9 inh inactive, CYP2C19 act inactive and CYP2C9 act inactive.
For CCOC(=O)C1CCCCN1Cc1ccc(F)c(Br)c1 (stereo unspecified) the results were HIV Rev-RRE inh inactive, CYP2C19 inh 82, Cav3 T inh inactive, CYP2C9 inh inactive, CYP2C19 act inactive and CYP2C9 act inactive.
Screening COc1ccc2[nH]c(=O)c(CN(CCCN(C)C)C(=O)Nc3ccc(F)cc3)cc2c1 returned HIV Rev-RRE inh inactive, CYP2C19 inh inactive, Cav3 T inh inactive, CYP2C9 inh inactive, CYP2C19 act inactive and CYP2C9 act inactive.
COc1ccc(C2NC3=C(CCC3)C3(C#N)C(OC)(OC)N=C(N)C23C#N)cc1 (stereo unspecified) was read as HIV Rev-RRE inh inactive and Cav3 T inh inactive.
CCc1c(C)c2nncn2[nH]c1=O was read as HIV Rev-RRE inh inactive, CYP2C19 inh inactive, Cav3 T inh inactive, CYP2C9 inh inactive, CYP2C19 act inactive and CYP2C9 act inactive.
`O=C(CCc1ccccc1)n1nc(-c2ccco2)nc1SCc1ccccc1` gave HIV Rev-RRE inh inactive, CYP2C19 inh inactive, CYP2C9 inh inactive, CYP2C19 act inactive and CYP2C9 act inactive.
For CCc1c(C)c2ccc(OCC(=O)OC)cc2oc1=O the results were HIV Rev-RRE inh inactive, CYP2C19 inh 59, Cav3 T inh inactive, CYP2C9 inh inactive, CYP2C19 act inactive and CYP2C9 act inactive.
`Cc1cc(=S)n(-c2ccccc2)n1C` gave HIV Rev-RRE inh inactive, CYP2C19 inh inactive, Cav3 T inh inactive, CYP2C9 inh inactive, CYP2C19 act inactive and CYP2C9 act inactive.
Screening CCN(CC)C1CCCCC1NS(=O)(=O)c1ccc(Cl)cc1 (stereo unspecified) returned HIV Rev-RRE inh inactive, CYP2C19 inh inactive, Cav3 T inh inactive, CYP2C9 inh inactive, CYP2C19 act inactive and CYP2C9 act inactive.
Screening CNS(=O)(=O)c1cccc(C(=O)OCC(=O)C23CC4CC(CC(C4)C2)C3)c1 returned HIV Rev-RRE inh inactive, CYP2C19 inh inactive, Cav3 T inh inactive, CYP2C9 inh inactive, CYP2C19 act inactive and CYP2C9 act inactive.
Screening C[C@H](Nc1ncnc2sc3c(c12)CCC3)C(=O)O returned HIV Rev-RRE inh inactive, CYP2C19 inh inactive, CYP2C9 inh inactive, CYP2C19 act inactive and CYP2C9 act inactive.
Screening O=C(c1ccccc1)N(Cc1ccc2c(c1)OCO2)Cc1nc2ccccc2c(=O)[nH]1 returned HIV Rev-RRE inh inactive, CYP2C19 inh 91.9, Cav3 T inh inactive, CYP2C9 inh 89.7, CYP2C19 act inactive and CYP2C9 act inactive.
`CS(=O)(=O)N(CC(=O)Nc1cccc(Cl)c1Cl)c1ccccc1` gave HIV Rev-RRE inh inactive, CYP2C19 inh inactive, Cav3 T inh inactive, CYP2C9 inh 78.3, CYP2C19 act inactive and CYP2C9 act inactive.
For Cc1cc(NC(=O)CSc2nnc(-c3ccncc3)n2N)ccc1Br the results were HIV Rev-RRE inh inactive, CYP2C19 inh inactive, Cav3 T inh inactive, CYP2C9 inh 87, CYP2C19 act inactive and CYP2C9 act inactive.
N#Cc1nc(-c2cccs2)oc1NCc1ccc2c(c1)OCO2 was read as HIV Rev-RRE inh inactive, CYP2C19 inh 54, Cav3 T inh -5.6, CYP2C9 inh 94, CYP2C19 act inactive and CYP2C9 act inactive.
For COc1ccc(NC(=O)C2CCCN2C(=O)Nc2ccccc2)cc1OC (stereo unspecified) the results were HIV Rev-RRE inh inactive and Cav3 T inh inactive.
O=C(O)CCCCCCCCCCCc1ccccc1 was read as Cav3 T inh inactive.
For CC1CCN(C(=O)c2scc3c2OCCO3)CC1 the results were HIV Rev-RRE inh inactive, CYP2C19 inh inactive, Cav3 T inh inactive, CYP2C9 inh inactive, CYP2C19 act inactive and CYP2C9 act inactive.
Screening COC(=O)C1=C(O)/C(=C\c2ccc(CNC(=O)C(=O)Nc3ccc(C)cc3)o2)N=C1C returned HIV Rev-RRE inh inactive, CYP2C19 inh 59.3, Cav3 T inh inactive, CYP2C9 inh 88.5, CYP2C19 act inactive and CYP2C9 act inactive.
Screening Cn1nnnc1SCCNCc1ccncc1 returned HIV Rev-RRE inh inactive, CYP2C19 inh inactive, Cav3 T inh inactive, CYP2C9 inh inactive, CYP2C19 act inactive and CYP2C9 act inactive.
Screening COc1ccc(S(=O)(=O)Nc2cc(C)c(O)cc2C(C)C)cc1 returned HIV Rev-RRE inh inactive, CYP2C19 inh 99, Cav3 T inh inactive, CYP2C9 inh inactive, CYP2C19 act inactive and CYP2C9 act 2.4.
For O=C(NCC(=O)N(Cc1cccs1)C(C(=O)NC1CCCC1)c1ccco1)c1cccs1 (stereo unspecified) the results were HIV Rev-RRE inh inactive, CYP2C19 inh 86.7, Cav3 T inh inactive, CYP2C9 inh 89.0, CYP2C19 act inactive and CYP2C9 act inactive.
For CCC(=O)N1CCN=C1SCc1ccc(Cl)cc1 the results were HIV Rev-RRE inh inactive, CYP2C19 inh 84, Cav3 T inh inactive, CYP2C9 inh inactive, CYP2C19 act inactive and CYP2C9 act inactive.
`O=C1C2Sc3[nH]c(=O)sc3C(c3ccccc3)C2C(=O)N1c1ccccc1` (stereo unspecified) gave HIV Rev-RRE inh inactive, CYP2C19 inh 57, Cav3 T inh inactive, CYP2C9 inh inactive, CYP2C19 act inactive and CYP2C9 act inactive.
`Nn1c(SC/C=C/c2ccccc2)nnc1-c1ccccn1` gave HIV Rev-RRE inh inactive, CYP2C19 inh 61.1, Cav3 T inh inactive, CYP2C9 inh inactive, CYP2C19 act inactive and CYP2C9 act inactive.
